# Bioassay records from PubChem BioAssay.
# MC4R antagonist: human MC4R antagonism in cAMP assay; 0.48% of 360,000 active; MC4R-expressing cells, MTII-stimulated cAMP, LANCE TR-FRET; inhibition, % at 6.5 µM; P32245; AID 540295;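 active means inhibition above its plate's cutoff, the mean of tested wells on that plate plus 3 SD, cut at about 29% in these data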;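 further: 0% = Melanotan II alone and 100% = Melanotan II plus saturating MCL0020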
# Target sequence (P32245 whole entry, looked up): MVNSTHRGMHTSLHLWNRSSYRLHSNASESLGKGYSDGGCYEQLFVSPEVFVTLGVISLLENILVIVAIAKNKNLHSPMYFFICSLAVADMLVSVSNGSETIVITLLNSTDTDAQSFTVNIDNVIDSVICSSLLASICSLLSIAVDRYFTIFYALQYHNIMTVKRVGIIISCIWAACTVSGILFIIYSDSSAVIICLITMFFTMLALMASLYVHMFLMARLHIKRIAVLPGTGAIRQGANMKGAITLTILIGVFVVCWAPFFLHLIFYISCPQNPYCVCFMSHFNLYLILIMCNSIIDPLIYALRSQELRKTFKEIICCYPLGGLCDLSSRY
#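 Assay system: human MC4R-expressing U2OS cells; reagent: Melanotan II stimulation of cells; dosing: 6.5 µM single dose; timing: compound 30 min, challenge 1 h, detection 1 h; signal: TR-FRET cAMP assay; replicates: one well per compound, no replicates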
# MC4R ag barr: agonists of human melanocortin 4 receptor (MC4R) beta-arrestin; P32245; U2OS MC4R beta-arrestin complementation, luminescence; percent of melanotan II response, DMSO zero; activation, % at 8.9 µM; 0.98% of 360,000 active; AID 540308;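 active means activation above a per-plate cutoff, the mean activation of sample wells on that plate plus 3 SD, cut at about 8% in these data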
# NOD2-RIPK2 inh: NOD2-RIPK2 protein interaction inhibition; AID 624267; O43353; inhibition, % at 4.98 µM; CHO BLA complementation NOD2-RIPK2, CCF4 ratio; 0.38% of 360,000 active; in the data active means inhibition above about 21%;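 further: 0% = vehicle only and 100% = reference blocker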
# TLR9-MyD88 inh: TLR9-MyD88 interaction inhibition | inhibition, % at 4.98 µM | AID 504734 | 0.21% of 340,000 active | CHO BLA complementation TLR9-MyD88, CCF4 FRET ratio | Q9NR96+Q99836;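 active means inhibition above the mean over all tested compounds plus 3 SD, cut at about 21% in these data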;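 further: 0% = DMSO only wells and 100% = clavulanate BLA inhibitor control wells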
# TLR4 MyD88 comp: blocks binding of human TLR4 to MyD88; AID 861; 0.18% of 200,000 active; inhibition, % at 8.4 µM; HeLa CL3-4 TLR4/MyD88 BLA complementation, FRET ratio; O00206+Q99836; in the data active means inhibition above about 25%;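 further: 0% = vehicle and 100% = reference inhibitor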
# NOD2 RIPK2 conf: NOD2-RIPK2 interaction inhibition confirmed; shares compounds with NOD2-RIPK2 inh; CHO cells, NOD2-RIPK2 BLA complementation, CCF4 FRET; inhibition, % at 4.98 µM; 70% of 1,200 active;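 active means mean inhibition across replicates above a set limit taken from the earlier primary screen, cut at about 21% in these data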;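 further: 0% = DMSO-only wells and the high end = clavulanate BLA-blocked wells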
# NOD2 BLA counter: hits BLA reporter in NOD2-RIPK2 inhibitor counterscreen; shares compounds with NOD2-RIPK2 inh; CHO BLA reporter, CCF4 FRET ratio; inhibition, % at 4.98 µM; 57% of 1,200 active; AID 624371;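 active means mean inhibition above the low-control mean inhibition plus three low-control SD, cut at about 11% in these data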;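 further: 0% = DMSO only wells and 100% = clavulanate high control wells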
# Starred values were filed as active, the others as inactive; / = not tested or not shown. Compounds with a hit are over-represented: about 1.8% of the library has one in this group of screens.
SMILES,MC4R antagonist,MC4R ag barr,NOD2-RIPK2 inh,TLR9-MyD88 inh,TLR4 MyD88 comp,NOD2 RIPK2 conf,NOD2 BLA counter
CCc1ccc(NCc2cc3c(C)nn(-c4ccccc4)c3[nH]c2=O)cc1,10,1,-13,-4,7,/,/
COc1ccc(C(C(=O)Nc2ccc3c(c2)OCCO3)n2c(=O)c(-c3cc4ccccc4[nH]3)nc3ccccc32)cc1 (centres undefined),/,/,45*,/,/,43*,65*
CC(=O)c1ccc(N/C=C\C(=O)c2ccc(C)cc2)cc1,10,-1,-5,-1,-9,/,/
Cn1cnc([N+](=O)[O-])c1S(=O)(=O)Oc1cccc2ccccc12,-2,-2,56*,15,/,55*,1
O=C(OCC(=O)N1CCN(c2ccccc2)CC1)c1cc(F)c(F)cc1Cl,12,-2,21*,-7,/,-14,-4
CC1CCC/C(=N\NC(=O)Nc2ccccc2)C1 (centres undefined),23,-1,0,-1,9,/,/
COC(=O)c1cccc(Cn2c(Cl)c(/C=N/Nc3ccccc3C)sc2=O)c1,-1,-4,38*,7,-2,5,0
CCN1C(=O)c2cccc3c(S(=O)(=O)N4CCC(C)CC4)ccc1c23,-5,-3,23*,18,/,22*,25*
Cc1cccc(C)c1NC(=O)C(c1ccccc1)n1c(=O)c(-c2cc3ccccc3[nH]2)nc2ccccc21 (centres undefined),/,/,47*,/,/,45*,68*
CCOC(=O)CNc1c(-c2ccc(Cl)cc2)nc2cnccn12,10,1,28*,4,6,25*,24*
Cc1ccc(F)cc1NC(=O)CCNC(=O)c1ccc([N+](=O)[O-])cc1,-4,1,-5,-16,/,/,/
CC(=O)Nc1cc(-c2cccc(C(=O)NCCO)c2)cn2c(-c3ccc(F)cc3)cnc12,23,3,-6,/,/,/,/
CCOC(=O)C1=C[C@@H](C(C)(C)C)N(S(=O)(=O)c2ccc(C)cc2)[C@H]1c1cccc2ccccc12,/,/,-19,/,/,/,/
Nc1cc2c(cc1Cl)-c1ccc([N+](=O)[O-])cc1C2=NO,22,0,22*,0,/,18,26*
CN(C)S(=O)(=O)n1cnc(-c2ccccc2)c1-c1ccccc1,4,-2,35*,-4,-2,2,-2
CN(C)CCCN(C(=O)CCOc1ccccc1)c1nc2ccc(F)cc2s1,-15,-4,47*,18,7,17,0
Cc1ccccc1N1CCN(S(=O)(=O)c2nnc(NC(=O)c3ccco3)s2)CC1,2,1,7,-14,/,/,/
O=[N+]([O-])c1cc(S(=O)(=O)N2CCCCCC2)ccc1F,-11,-2,30*,18,12,54*,4
COCCCn1c(=O)c2ccccc2n(Cc2cc(C(=O)OC)ccc2OC)c1=O,11,-3,-1,-2,/,/,/
CCCCCNC(=O)C(c1ccc(-c2ccccc2)cc1)n1c(=O)c(-c2cc3ccccc3[nH]2)nc2ccccc21 (centres undefined),/,/,25*,/,/,37*,64*
Cc1ccc(Cn2c(-c3nonc3N)nc3ccccc32)cc1,-1,5,3,-3,-11,/,/
O=C(CSc1ncn(-c2ccccc2)n1)Nc1nc(-c2ccccc2)cs1,7,6,4,-2,7,/,/
Cc1cccc(NC(=O)CNC(=O)[C@H]2O[C@@H](n3ccc(N)nc3=O)[C@H](O)[C@@H]2O)c1C,/,/,-1,/,/,/,/
CC1=C(C)/C(=N\OS(=O)(=O)c2ccc(C)cc2)C=CC1=O,16,1,58*,3,-4,54*,4
O=c1[nH]c2cc3c(cc2cc1CN(Cc1nnnn1CC1CCCO1)C1CCCCC1)OCO3 (centres undefined),5,-1,22*,20,14,4,0
SMILES,MC4R antagonist,MC4R ag barr,NOD2-RIPK2 inh,TLR9-MyD88 inh,TLR4 MyD88 comp,NOD2 RIPK2 conf,NOD2 BLA counter
Cc1ccc(NC(=O)CS(=O)CC(=O)Nc2cnc3ccccc3c2)cc1Cl (centres undefined),13,-2,0,3,/,/,/
O=C(OCC(=O)N1CCCC1=O)c1cc(Cl)ccc1O,16,0,7,0,/,/,/
CCCCNc1c(-c2ccc(-c3ccc(C(C)=O)cc3)c(OC)c2)nc2cnccn12,13,1,23*,9,/,21,30*
CCc1ccc(C(=O)Cn2ncc(Cl)c(Cl)c2=O)cc1,19,4,34*,19,12,40*,9
CC(C)NCCCCOc1ccccc1-c1ccccc1,/,/,/,/,3,/,/
O=C(Nc1ccc(S(=O)(=O)N2CCCC2)cc1)c1ccc([N+](=O)[O-])o1,22,-2,23*,2,/,27*,21*
Cc1c(Cl)cccc1NC(=S)NCc1ccc(Cl)cc1,4,4,22*,-13,1,-6,-3
COc1ccc(/C=C/C(=O)c2cc(F)ccc2OC(=O)c2ccccc2)cc1OC,-17,0,26*,1,7,18,-2
CCCNC(=O)c1noc2c1CCc1ccccc1-2,5,-1,1,9,-18,/,/
C/C(=N\Nc1nncc2ccccc12)c1ccc(O)cc1,10,-1,-3,-1,/,/,/
O=C(Nc1ccc(-c2nnc3n2CCCCC3)cc1)c1cc2ccccc2o1,6,-1,-4,4,-8,/,/
Cc1ccc(NS(=O)(=O)c2ccc(NC(=O)c3cccs3)cc2)c(C)c1,-10,-1,-4,11,-4,/,/
Cc1cc(OCC(=O)Nc2cccc(S(=O)(=O)NC3=NCCCCC3)c2)ccc1Cl,-2,-1,40*,-15,-2,0,0
CCOC(=O)C1=C(C)N(C)C(C)=C(C(=O)OCC)C1c1ccccc1,-6,1,53*,-25,0,-8,-2
COc1ccc(/C=N\NC(=O)c2ccccc2)cc1COc1ccc(F)cc1,2,-4,-2,3,/,/,/
CCc1cc2ccc(OC)cc2nc1SCC(=O)NNC(=O)c1ccco1,2,-2,3,1,-6,/,/
CCc1cc2c(=O)nc3n(c2s1)Cc1ccccc1/C3=C(/O)c1ccccc1Cl,11,0,31*,16,0,-1,-5
NC(=O)COc1ccc(C(=O)/C=C2/C(=O)Nc3ccccc32)cc1,-18,-2,6,0,/,/,/
CC1=C(C(=O)OC(C)C)C(c2ccc3c(c2)OCO3)NC(=O)N1 (centres undefined),-4,-1,5,-4,/,/,/
COc1ccc(C(=O)/C=C2/C(=O)Nc3ccccc32)c(OC)c1,-9,-3,31*,5,/,30*,-1
